# Laboratory results from PubChem BioAssay.
# The source made the active and inactive calls.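 How the source made its calls, unless noted: active means viability at or under a set limit in both replicates, limit being median viability minus 3 SD (cut at about 48% in these data, passing the limit was not always enough); inconclusive means at or under the limit in just one replicate; inactive means at or above the limit in both replicates.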
# Key:
# [1] = reducers of endogenous Her2 protein level, primary screen, SKBR3 breast tumor cells, AlphaScreen, ATP viability (AID 461;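 active means Her2 level under about 52% in both replicate screens, with viability over 70% of control, limit read from the data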;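 on Her2 level: lower value means less Her2 protein in the cells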;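 on viability: percent of carrier control wells set as 100% viability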); details: 18-24 h, measured here: SKBR3 viability, ATP luminescence, at 10 µM
# [2] = target: Receptor tyrosine-protein kinase erbB-2 (Homo sapiens) (UniProt P04626); assay: as above; details: 18-24 h, at 10 µM, stronger effect = lower value
# Chain of Receptor tyrosine-protein kinase erbB-2 (Homo sapiens) (P04626 whole entry, looked up): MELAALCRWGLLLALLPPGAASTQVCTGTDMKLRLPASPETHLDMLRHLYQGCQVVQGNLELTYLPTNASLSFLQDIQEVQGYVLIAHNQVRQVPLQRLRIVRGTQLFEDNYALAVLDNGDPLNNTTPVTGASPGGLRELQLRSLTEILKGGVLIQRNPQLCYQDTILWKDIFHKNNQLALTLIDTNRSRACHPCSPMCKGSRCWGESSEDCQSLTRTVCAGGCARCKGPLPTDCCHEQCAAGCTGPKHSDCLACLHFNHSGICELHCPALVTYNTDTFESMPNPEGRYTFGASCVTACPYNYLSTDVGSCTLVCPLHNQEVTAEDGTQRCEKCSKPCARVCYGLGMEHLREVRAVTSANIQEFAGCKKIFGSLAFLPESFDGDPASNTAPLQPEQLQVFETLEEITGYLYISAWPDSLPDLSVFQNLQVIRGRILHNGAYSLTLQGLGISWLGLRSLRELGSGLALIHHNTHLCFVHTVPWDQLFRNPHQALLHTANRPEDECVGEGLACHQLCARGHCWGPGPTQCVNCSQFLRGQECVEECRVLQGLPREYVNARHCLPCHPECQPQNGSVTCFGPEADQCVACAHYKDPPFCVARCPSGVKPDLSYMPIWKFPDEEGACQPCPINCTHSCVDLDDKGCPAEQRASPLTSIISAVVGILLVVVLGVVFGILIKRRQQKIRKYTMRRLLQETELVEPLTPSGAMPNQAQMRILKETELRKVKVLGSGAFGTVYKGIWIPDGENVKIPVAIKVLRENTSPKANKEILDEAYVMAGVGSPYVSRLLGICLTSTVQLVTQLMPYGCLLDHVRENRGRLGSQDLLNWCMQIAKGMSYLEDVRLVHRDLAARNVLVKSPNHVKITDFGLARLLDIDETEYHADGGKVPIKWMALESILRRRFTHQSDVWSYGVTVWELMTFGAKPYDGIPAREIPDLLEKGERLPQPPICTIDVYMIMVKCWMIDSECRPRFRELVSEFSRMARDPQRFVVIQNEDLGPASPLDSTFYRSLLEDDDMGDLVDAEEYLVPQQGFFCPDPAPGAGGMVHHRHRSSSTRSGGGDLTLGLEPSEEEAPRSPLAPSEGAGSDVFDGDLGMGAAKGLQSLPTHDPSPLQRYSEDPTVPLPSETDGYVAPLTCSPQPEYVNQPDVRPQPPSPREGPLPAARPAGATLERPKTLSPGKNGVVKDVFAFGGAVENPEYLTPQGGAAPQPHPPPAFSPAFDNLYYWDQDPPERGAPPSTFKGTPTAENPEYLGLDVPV
# [3] = SK-BR-3 cell growth inhibitors, pilot screen, 24 h, human (AID 572;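 active means viability at or below 10% of carrier control in both of two separate runs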;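 further: compound exposure lasted between 18 and 24 h rather than exactly 24 h; 100% = carrier-treated control wells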); details: SK-BR-3 viability, CellTiter-Glo luminescence, at 10 µM, stronger effect = lower value
# [4] = HUVEC growth inhibition – cell-based, human, primary screen (AID 575;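 active means viability at or below 30% in both replicate assays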;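 further: 100% = median of untreated cell wells with 0.1% DMSO on each plate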); details: HUVEC proliferation, CellTiter-Glo luminescence, 72 h; at 10 µM; stronger effect = lower value
# Method in brief: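 Material: primary human umbilical vein endothelial cells / Schedule: 72 h exposure, 37 °C, 5% CO2, 30 min RT equilibration / Signal: ATP-based CellTiter-Glo luminescent read / Read-out basis: percent of median DMSO-control luminescence / Control set: 32 DMSO-only cell-control wells (high), 32 MePR drug-control wells (low) per plate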
# [5] = growth inhibitors of H69AR lung tumor, primary screen, human, duplicate replicates (AID 580); details: H69AR lung tumor cells viability, ATP luminescence, 72 h; at 10 µM; stronger effect = lower value;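 further: 100% = mean luminescence of untreated wells and 0% = no signal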
# [6] = reversal of MRP1-mediated doxorubicin resistance, pilot screen, H69AR cells, doxorubicin co-treatment (AID 601;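 active means viability loss from added drug above about 55%, and viability with drug at most 40%, in both replicates, limit read from the data, passing the limit was not always enough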); details: CellTiter-Glo, 72 h, at 10 µM; for differential viability (reversal): stronger effect = higher value
# [7] = 384-well plate pilot, post-Golgi transport modulator project, inhibition of yeast transport mutant growth (AID 636; in the data active means inhibition above about 31%); details: absorbance 615 nm, about 18 h, stronger effect = higher value
# [8] = growth suppression of yeast trafficking mutant, preliminary HTS, modulators of trafficking downstream of Golgi apparatus project, 1536-format plate, OD 615 nm (AID 637; in the data active means inhibition above about 30%); details: yeast transport mutant growth, absorbance 615 nm, 18 h; stronger effect = higher value
# [9] = H69AR cells + 2 uM doxorubicin, measured here: viability with 2 uM doxorubicin, stronger effect = lower value
# [10] = H69AR cells, compound alone cytotoxicity
SMILES,viability [1],Her2 level [2],viability [3],viability [4],viability [5],differential viability (reversal) ([6]; H69AR cells + 2 uM doxorubicin),"viability [6, 9]","viability [6, 10]",inhibition [7],inhibition [8]
O=S(=O)(CCOc1ccccc1)c1nc2ccccc2[nH]1,104%,18.5% (active),104% (inactive),54.7% (inactive),1.98% (active),0.22% (inactive),1.77%,1.98%,-3.95% (inactive),3.11% (inactive)
CCOc1ccccc1C1NC(=O)NC(C)=C1C(=O)OC1CCCC1C (stereo not given),94.5%,69% (inactive),94.5% (inactive),82.5% (inactive),78.1% (inactive),2.33% (inactive),75.8%,78.1%,-1.73% (inactive),0.81% (inactive)
CCn1nc(C(=O)OCC(=O)N2CCc3ccccc32)c2ccccc2c1=O,99.5%,106% (inactive),99.5% (inactive),88.2% (inactive),96.8% (inactive),2.27% (inactive),94.6%,96.8%,1.41% (inactive),-11.2% (inactive)
Cc1ccc2c(c1)NC(=O)C(CC(=O)NC1CCCCC1C)O2 (stereo not given),110%,86.5% (inactive),110% (inactive),103% (inactive),97.1% (inactive),-3.58% (inactive),101%,97.1%,-2.53% (inactive),-1.15% (inactive)
CCOC(=O)c1sc(C)c2c1NC(C)(c1cccs1)NC2=O (stereo not given),105%,96.5% (inactive),105% (inactive),83.6% (inactive),82.5% (inactive),-8.16% (inactive),90.6%,82.5%,-1.73% (inactive),-6.94% (inactive)
O=C(NC12CC3CC(CC(C3)C1)C2)C1CCCN1C(=O)NC1CCCCC1 (stereo not given),102%,113% (inactive),102% (inactive),108% (inactive),92.6% (inactive),16.5% (inactive),76.2%,92.6%,-6.62% (inactive),1.5% (inactive)
Cc1cc(=O)[nH]c(=S)n1-c1ccccc1,99.5%,74.5% (inactive),99.5% (inactive),101% (inactive),100% (inactive),17.7% (inactive),82.6%,100%,-7.03% (inactive),3.33% (inactive)
c1ccc(-c2nnc(OCCN3CCOCC3)c3ccccc23)cc1,112%,118% (inactive),112% (inactive),87.3% (inactive),84.2% (inactive),-5.76% (inactive),89.9%,84.2%,-4.08% (inactive),2.62% (inactive)
Cc1nc2ccc(NC(=O)N3CCOCC3)cc2s1,87.5%,79.5% (inactive),87.5% (inactive),93.8% (inactive),89.8% (inactive),4.26% (inactive),85.6%,89.8%,-4.34% (inactive),-1.27% (inactive)
Cc1ccc(Nc2cc(C)nc3ncnn23)c(Cl)c1,85%,88.5% (inactive),85% (inactive),87% (inactive),97% (inactive),12.2% (inactive),84.9%,97%,-3.33% (inactive),-2.3% (inactive)
COc1ccc2c(CC(=O)Nc3ccc(OC)c(NS(=O)(=O)c4ccc(F)cc4)c3)coc2c1,88%,85% (inactive),88% (inactive),70.2% (inactive),86.3% (inactive),-1.86% (inactive),88.1%,86.3%,-2.18% (inactive),-0.33% (inactive)
COc1ccc(-c2cc(C(F)(F)F)n3ncc(C(=O)NCC4CCCO4)c3n2)cc1 (stereo not given),84%,116% (inactive),84% (inactive),78.9% (inactive),41.7% (active),-5.95% (inactive),47.6%,41.7%,-1.54% (inactive),-3.67% (inactive)
Oc1c(Cl)cc(Cl)cc1CNc1ccc(Br)cn1,100%,88% (inactive),100% (inactive),74.8% (inactive),93.2% (inactive),-3.58% (inactive),96.8%,93.2%,1.58% (inactive),13.4% (inactive)
COC(=O)C1CCN(C(=O)NC(C)(C)C)CC1,110%,83% (inactive),110% (inactive),104% (inactive),105% (inactive),17.2% (inactive),87.3%,105%,-5.27% (inactive),8.73% (inactive)
COCCNC(=O)C(c1ccncc1)N(C(=O)Cn1nnc2ccccc21)c1ccc(OC)cc1 (stereo not given),96%,73.5% (inactive),96% (inactive),97.7% (inactive),104% (inactive),9.12% (inactive),95.1%,104%,-7.03% (inactive),8.03% (inactive)
COC(=O)c1[nH]c2cccc(C)c2c1NC(=O)CN1CCCc2ccccc21,77.5%,92% (inactive),77.5% (inactive),67.1% (inactive),78.8% (inactive),2.1% (inactive),76.7%,78.8%,-1.47% (inactive),2.79% (inactive)

SMILES,viability [1],Her2 level [2],viability [3],viability [4],viability [5],differential viability (reversal) ([6]; H69AR cells + 2 uM doxorubicin),"viability [6, 9]","viability [6, 10]",inhibition [7],inhibition [8]
CC(C)CNC(=O)C1C2C=CC(C2)C1C(=O)O (stereo not given),96%,96% (inactive),96% (inactive),108% (inactive),111% (inactive),9.12% (inactive),102%,111%,-1.33% (inactive),-1.77% (inactive)
CCCCCCOC(=O)C(C#N)c1nc2ccccc2nc1N1CCCCC1 (stereo not given),94%,88% (inactive),94% (inactive),63.8% (inactive),89.1% (inactive),-11.9% (inactive),101%,89.1%,-2.47% (inactive),-2.33% (inactive)
CCOc1cc2[nH]c(=O)n(CCCCC(=O)N3CCCCCC3)c(=O)c2cc1OCC,90%,87.5% (inactive),90% (inactive),91.6% (inactive),76.8% (inactive),2.38% (inactive),74.4%,76.8%,-3.29% (inactive),-0.36% (inactive)
Cc1oc2nc(SCCCC(=O)NCCCO)nc(N)c2c1C,91.5%,85% (inactive),91.5% (inactive),103% (inactive),107% (inactive),7.75% (inactive),98.8%,107%,-0.79% (inactive),4.75% (inactive)
O=S(=O)(c1ccc(F)c(Cl)c1)N1CCCC1,100%,71% (inactive),100% (inactive),93.9% (inactive),92.2% (inactive),3.06% (inactive),89.2%,92.2%,-5.68% (inactive),0.16% (inactive)
CCOC(=O)CSc1nc2ccccc2n2cnnc12,104%,76.5% (inactive),104% (inactive),91.4% (inactive),83.9% (inactive),2.78% (inactive),81.1%,83.9%,-5.54% (inactive),-2% (inactive)
C=C(Cl)COC(=O)[C@H]1C2C=CC(C2)C1C(=O)O (stereo not given in full),99.5%,120% (inactive),99.5% (inactive),106% (inactive),101% (inactive),3.48% (inactive),98%,101%,-2.8% (inactive),-6.67% (inactive)
CC1Oc2ccccc2N(CC(=O)N(Cc2ccccc2)Cc2ccccn2)C1=O (stereo not given),108%,100% (inactive),108% (inactive),110% (inactive),88.6% (inactive),-1.47% (inactive),90.1%,88.6%,-5.54% (inactive),-10% (inactive)
Clc1ccc(Cc2nn3c(-c4ccncc4)nnc3s2)cc1,99.5%,107% (inactive),99.5% (inactive),101% (inactive),96.9% (inactive),-0.11% (inactive),97%,96.9%,-1.05% (inactive),15.4% (inactive)
Cc1cccc(CS(=O)(=O)Cc2ccc(C(=O)NCC3CCCO3)o2)c1 (stereo not given),85.5%,108% (inactive),85.5% (inactive),114% (inactive),94.7% (inactive),-7.89% (inactive),103%,94.7%,-2.89% (inactive),-4.19% (inactive)
CCSc1nnc(NC(=O)c2ccc(C)o2)s1,96.5%,98.5% (inactive),96.5% (inactive),105% (inactive),116% (inactive),18.2% (inactive),97.4%,116%,-4.13% (inactive),-5.32% (inactive)
O=c1cc(-c2ccc(Cl)cc2)[nH][nH]1,108%,84% (inactive),108% (inactive),93.5% (inactive),91.6% (inactive),5.75% (inactive),85.9%,91.6%,-7.84% (inactive),1% (inactive)
O=C(Nc1cccc(O)c1)c1ccccc1,93%,123% (inactive),93% (inactive),78% (inactive),95.2% (inactive),-7.51% (inactive),103%,95.2%,-5% (inactive),-7.05% (inactive)
CCOc1ccc(Oc2nc(Nc3ccc(C)cc3)nc(N(C)C)n2)nn1,85.5%,92% (inactive),85.5% (inactive),89.3% (inactive),95.3% (inactive),11.3% (inactive),84%,95.3%,-4.19% (inactive),1.97% (inactive)
Cc1ccc(NC(=O)CSc2nnc(CNC(=O)c3c(F)cccc3Cl)o2)cc1,80%,98% (inactive),80% (inactive),98% (inactive),95.7% (inactive),-0.775% (inactive),96.5%,95.7%,-0.51% (inactive),-6.83% (inactive)
CCCCc1cc(=O)oc2cc(C)cc(OC(C)C(=O)O)c12 (stereo not given),116%,115% (inactive),116% (inactive),109% (inactive),104% (inactive),8.19% (inactive),95.8%,104%,-2.3% (inactive),-7.17% (inactive)
